# Experimental data from different studies.
# Compare with care: the assays were run in different laboratories.
# LRRK2 G2019S: Leucine-rich repeat serine/threonine-protein kinase 2 (LRRK2, Homo sapiens, UniProt Q5S007, G2019S)
# LRRK2: Leucine-rich repeat serine/threonine-protein kinase 2 (LRRK2, Homo sapiens, UniProt Q5S007)
SMILES,target,assay,setting,endpoint,value
N#Cc1ccc(Nc2ccc3[nH]c(=O)[nH]c3c2)c(Cl)c1,LRRK2 G2019S,"cell-free assay, competition with immobilised ligand",1 µM,remaining binding,93%
Cc1cnc(NC2CCOCC2)nc1-n1cnc(C(=O)NC(CN)c2cc(F)cc(Cl)c2)c1 (centres unmarked),LRRK2,"enzyme activity, inhibitor, radiometric",1 µM,remaining activity,95%
Cc1ccc(NC(=O)c2ccc(CN3CCN(C)CC3)cc2)cc1Nc1nc(-c2cccnc2)cs1,LRRK2,cell-free assay,0.5 µM,remaining signal,107%
CC(C)(C)c1nc(-c2cccc(NS(=O)(=O)c3c(F)cccc3F)c2F)c(-c2ccnc(N)n2)s1,LRRK2,"enzyme activity, inhibitor, radiometric",1 µM,remaining activity,102%
Cc1sc(C(=O)NC2COC2)cc1-n1cc(NC(=O)Nc2c(F)cccc2Cl)cn1,LRRK2,"enzyme activity, inhibitor",10 µM,remaining activity,101%
Cc1cnn2ncc(-c3ccnc(N(C)C)n3)c2c1,LRRK2 G2019S,binding,1 µM,remaining binding,100%
CC(C)CC(=O)N1CCc2nc(-c3ccc(Br)cc3)nc(N(C)Cc3ccccc3)c2C1,LRRK2 G2019S,"cell-free assay, competition with immobilised ligand",0.1 µM,remaining binding,100%
Cc1ccc(C(=O)Nc2ccc(CN3CCN(C)CC3)c(C(F)(F)F)c2)cc1C#Cc1cnc2cccnn12,LRRK2 G2019S,"enzyme activity, inhibitor",23.5 nM,remaining activity,99%
COc1cc(Cl)c(C(=O)N[C@@H](CN[C@H]2CC[C@@H](N)CC2)Cc2ccc(C#N)cc2)cc1-c1ccc(CN[C@H](C)c2ccc(C)cc2)o1,LRRK2,"enzyme activity, inhibitor",1 µM,remaining activity,104%
Nc1ncnc2occ(-c3ccc(NC(=O)Nc4cc(C(F)(F)F)ccc4F)cc3)c12,LRRK2,"cell-free assay, inhibitor",20 µM,remaining signal,5.2%
CCN(CC)CCNC(=O)c1c(C)[nH]c(/C=C2\C(=O)Nc3ccc(F)cc32)c1C,LRRK2,cell-free assay,0.5 µM,remaining signal,3.34%
CN(C)C1CCN(CC#Cc2nn(C3CCCC3)c3nc(NCc4ccccc4)ncc23)C1 (centres unmarked),LRRK2,"enzyme activity, inhibitor, FRET",10 µM,inhibition,7%
O=C(O)[C@H]1[C@H](Cn2nnc3ccccc3c2=O)CC[C@@H]1C(=O)c1ccc(OCCC2CCOCC2)cc1,LRRK2 G2019S,"cell-free assay, competition with immobilised ligand",1 µM,remaining binding,100%
COc1ccnn2ncc(-c3ccnc(N(C)C)n3)c12,LRRK2,binding,1 µM,remaining binding,56%
Cc1ccc(NC(=O)c2ccc(C)c(C(F)(F)F)c2)cc1C#Cc1nn(C2CCC(O)CC2)c2ncnc(N)c12 (centres unmarked),LRRK2,cell-free assay,10 µM,remaining signal,15%
CCc1ccccc1C(=O)Nc1n[nH]c2c(C)c(F)c(C3C(C#N)=C(C)N(C)C(C)=C3C#N)cc12,LRRK2 G2019S,"cell-free assay, competition with immobilised ligand",1 µM,remaining binding,100%
C[C@@H]1CCN(c2nccc(-c3cnn4ncccc34)n2)C1,LRRK2,binding,1 µM,remaining binding,59%
CN(C)C(=O)Cn1cc(-c2nc(C3(c4ccc(-c5cnc(N)nc5)cc4)CC3)no2)cn1,LRRK2,"cell-free assay, competition with immobilised ligand",1 µM,remaining binding,100%
N[C@@H]1CCN(c2nccc(-c3cnn4ncccc34)n2)C1,LRRK2 G2019S,binding,1 µM,remaining binding,100%
COc1ccc2c(c1)O[C@@H](c1ccc(OC)c(OC)c1)C[C@H]2NC(=O)C1(c2ccc3c(c2)OC(F)(F)O3)CC1,LRRK2,"cell-free assay, competition with immobilised ligand",1 µM,remaining binding,87%
Cc1ccc(Nc2nccc(N(C)c3ccc4c(C)n(C)nc4c3)n2)cc1S(N)(=O)=O,LRRK2,"enzyme activity, inhibitor",0.5 µM,remaining activity,109%
O=C(O)c1cc(-c2ccc(C3CCNCC3)cc2)c2ccc(-c3ccc(C(F)(F)F)cc3)cc2c1,LRRK2,"cell-free assay, competition with immobilised ligand",1 µM,remaining binding,100%
CN1CC(Oc2cnc(C#N)cc2-c2ccn3nc(NC(=O)C4CC4)cc3c2)C1,LRRK2,"enzyme activity, inhibitor",1 µM,inhibition,-19%
COc1cc(-c2cn(C3CCc4c(F)cccc4N(CC(F)(F)F)C3=O)nn2)ccc1-n1cnc(C)c1 (centres unmarked),LRRK2 G2019S,"cell-free assay, competition with immobilised ligand",1 µM,remaining binding,100%
COc1cc(-c2cc(-c3ccc(N4CCNCC4)cc3)cnc2N)cc(OC)c1OC,LRRK2,"enzyme activity, inhibitor",1 µM,inhibition,33%
O=C(Nc1cnn(-c2csc(C(=O)NC3COC3)c2)c1)Nc1ccccc1Cl,LRRK2,"enzyme activity, inhibitor",5 µM,remaining activity,88.2%
